Series [1] can be described thus: AUC in Escherichia coli ATCC 35218 infected Wistar rat tissue cage fluid at 50 mg/kg/day, ip measured on day 4. More on the design: route intraperitoneal. The series is classed as ADME, organism-based.
Series [2] in a line: AUC in Escherichia coli ATCC 35218 infected Wistar rat serum at 50 mg/kg/day, ip measured on day 4. The series is classed as ADME, organism-based. On the set-up: route intraperitoneal.
In series [3] the test system is Staphylococcus aureus. The series is described as follows: Antimicrobial activity against […] Staphylococcus aureus ATCC 29213 coverslip Wistar rat infected model assessed as bacterial load reduction at 100 mg/kg/day, ip treated for 14 days measured 24 hrs after last dose (reference value: 5.4 +/- 1 logCFU/ml). To be noted: route intraperitoneal. The series is classed as functional.

For series [4], the system named is Staphylococcus aureus. In words: Antimicrobial activity against […] Staphylococcus aureus ATCC 29213 tissue cage Wistar rat infected model assessed as bacterial load reduction at 100 mg/kg/day, ip treated for 7 days measured 24 hrs after last dose (reference value: 6.8 +/-0.8 logCFU/ml). The series is classed as functional. To be noted: route intraperitoneal.

Series [5] can be described thus: Cmax in Escherichia coli ATCC 35218 infected Wistar rat tissue cage fluid at 50 mg/kg/day, ip measured on day 4. The series is classed as ADME, organism-based, Interstitial fluid. On the set-up: dose 50 mg/kg/day, route intraperitoneal.
The nature of series [6]: AUC in Escherichia coli ATCC 35218 infected Wistar rat serum at 100 mg/kg/day, ip measured on day 4. The series is classed as ADME, organism-based. More on the design: route intraperitoneal.
Series [7] deals with Staphylococcus aureus. The series is described as follows: Antimicrobial activity against […] Staphylococcus aureus ATCC 29213 tissue cage Wistar rat infected model assessed as bacterial load reduction at 100 mg/kg/day, ip treated for 7 days measured 24 hrs after last dose (reference value: 6.8 +/-0.8 logCFU/ml) co-treated with 25 mg/kg rifampin, ip bid. The series is classed as functional.

The subject of series [8] is Staphylococcus aureus. In words: Antimicrobial activity against methicillin-resistant Staphylococcus aureus ATCC 29213 tissue cage Wistar rat infected model assessed as bacterial load reduction at 50 mg/kg/day, ip treated for 7 days measured 24 hrs after last dose (reference value: 6.8 +/-0.8 logCFU/ml). The series is classed as functional. The note with it: route intraperitoneal.

Series [9] relates to Staphylococcus aureus. The series is described as follows: Antimicrobial activity against stationary phase culture of […] Staphylococcus aureus ATCC 29213 by macrodilution method. The series is classed as functional. The essentials:
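Macrodilution MIC and MBC. MIC: lowest concentration inhibiting macroscopic growth. MBC: lowest concentration killing 99.9% of the initial inoculum. Log-phase cultures were used, and MBC was also determined in stationary phase. Subcultures were streaked down the plate centre and left to dry before spreading, to avoid carryover.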

Series [10] relates to Staphylococcus aureus. In words: Antimicrobial activity against […] Staphylococcus aureus ATCC 29213 at 2 times MIC in presence of rifampin. The series is classed as functional, organism-based. The essentials:
(§1)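 24-h killing curves in log phase using subinhibitory and clinically available concentrations, single drug or with rifampin. Bactericidal activity is a ≥3-log10 CFU/ml fall from the initial inoculum at 24 h.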

Series [11] deals with Staphylococcus aureus. The series is described as follows: Antimicrobial activity against […] Staphylococcus aureus ATCC 29213 tissue cage Wistar rat infected model assessed as bacterial load reduction at 50 mg/kg/day, ip treated for 7 days measured 24 hrs after last dose (reference value: 6.8 +/-0.8 logCFU/ml) co-treated with 25 mg/kg rifampin, ip bid. The series is classed as functional.

The nature of series [12]: Cmax in Escherichia coli ATCC 35218 infected Wistar rat tissue cage fluid at 100 mg/kg/day, ip measured on day 4. The series is classed as ADME, organism-based, Interstitial fluid. On the set-up: dose 100 mg/kg/day, route intraperitoneal.
Series [13] has as its system Staphylococcus aureus. In words: Antimicrobial activity against […] Staphylococcus aureus ATCC 29213 tissue cage Wistar rat infected model assessed as bacterial load reduction at 100 mg/kg/day, ip treated for 14 days measured 24 hrs after last dose (reference value: 7.2 +/- 0.6 logCFU/ml) co-treated with 25 mg/kg rifampin, ip bid. The series is classed as functional.

In series [14] the test system is Staphylococcus aureus. In words: Antimicrobial activity against […] Staphylococcus aureus ATCC 29213 tissue cage Wistar rat infected model assessed as bacterial load reduction at 100 mg/kg/day, ip treated for 14 days measured 24 hrs after last dose (reference value: 7.2 +/- 0.6 logCFU/ml). To be noted: route intraperitoneal. The series is classed as functional.

A short description of series [15]: AUC in Escherichia coli ATCC 35218 infected Wistar rat tissue cage fluid at 100 mg/kg/day, ip measured on day 4. The series is classed as ADME, organism-based. More on the design: route intraperitoneal.
In series [16] the test system is Staphylococcus aureus. The series is described as follows: Antimicrobial activity against […] Staphylococcus aureus ATCC 29213 coverslip Wistar rat infected model assessed as bacterial load reduction at 100 mg/kg/day, ip treated for 14 days measured 24 hrs after last dose (reference value: 5.4 +/- 1 logCFU/ml) co-treated with 25 mg/kg rifampin, ip bid. The series is classed as functional.

A short description of series [17]: AUC in Staphylococcus epidermidis ATCC 27626 infected Wistar rat tissue cage fluid at 25 mg/kg, ip measured on day 4. The series is classed as ADME, organism-based. On the set-up: dose 25 mg/kg, route intraperitoneal.
The nature of series [18]: Ratio of Cmax in Wistar rat tissue cage fluid to MIC for Staphylococcus epidermidis ATCC 27626 at 25 mg/kg, ip measured on day 4. The series is classed as functional. To be noted: route intraperitoneal.
Series [19] concerns Staphylococcus aureus. The series is described as follows: Bactericidal activity against log phase culture of […] Staphylococcus aureus ATCC 29213 at 8 times MIC. The series is classed as functional, organism-based. The essentials:
as §1

Series [20] can be described thus: Ratio of AUC in Wistar rat tissue cage fluid to MIC for Staphylococcus epidermidis ATCC 27626 at 25 mg/kg, ip measured on day 4. The series is classed as functional. The note with it: route intraperitoneal.
The nature of series [21]: AUC in Staphylococcus epidermidis ATCC 27626 infected Wistar rat serum at 25 mg/kg, ip measured on day 4. More on the design: dose 25 mg/kg, route intraperitoneal. The series is classed as ADME, organism-based.
A short description of series [22]: Cmax in Staphylococcus epidermidis ATCC 27626 infected Wistar rat tissue cage fluid at 25 mg/kg, ip measured on day 4. The series is classed as ADME, organism-based. On the set-up: dose 25 mg/kg, route intraperitoneal.
In series [23] the test system is Staphylococcus aureus. The series is described as follows: Antimicrobial activity against […] Staphylococcus aureus ATCC 29213 tissue cage Wistar rat infected model assessed as bacterial load reduction at 25 mg/kg, ip bid treated for 7 days measured 24 hrs after last dose (reference value: 6.8 +/-0.8 logCFU/ml). The series is classed as functional. To be noted: route intraperitoneal.

Values after ≈ are worked out from the molar mass of the structure shown. Active and inactive are the calls of the source. The calls are words filed in the database; no cut-off is given here.

On to `C[C@H]1COc2c(N3CCN(C)CC3)c(F)cc3c(=O)c(C(=O)O)cn1c23.C[C@H]1COc2c(N3CCN(C)CC3)c(F)cc3c(=O)c(C(=O)O)cn1c23.O` [LEVOFLOXACIN], for which the AUC was 68 µg·h/mL in series [1], 77 µg·h/mL in series [2], 106 µg·h/mL in series [6] and 117 µg·h/mL in series [15]. For the same compound, the log10CFU/ml with Staphylococcus aureus [3] is listed as 2.24; with Staphylococcus aureus [4], 6.74; with Staphylococcus aureus [7] it was 6.74; with Staphylococcus aureus [8] it was 6.4; in the series with Staphylococcus aureus [11], 6.7; in the series on Staphylococcus aureus [13], 3.37. For the same compound, the log10CFU/ml came to 2.9 in the series with Staphylococcus aureus [14] and 3.36 in the series on Staphylococcus aureus [16]. Also, the maximum concentration (Cmax) in [5] was 6000 ng/mL; in [12] it was 12000 ng/mL. For the same compound, in the series with Staphylococcus aureus [9], the minimal bactericidal concentration (MBC) is more than 8 µg/mL. In the series with Staphylococcus aureus [10], the inhibition entry was “inactive”.
Regarding `CO[C@H]1/C=C/O[C@@]2(C)Oc3c(C)c(O)c4c(O)c(c(/C=N/N5CCN(C)CC5)c(O)c4c3C2=O)NC(=O)/C(C)=C\C=C\[C@H](C)[C@H](O)[C@@H](C)[C@@H](O)[C@@H](C)[C@H](OC(C)=O)[C@@H]1C` [RIFAMPIN], the figures for the exposure (AUC) in series [17] and in series [21] were 304 µg·h/mL and 277 µg·h/mL, respectively. Also, the Ratio in [18] amounted to 440; in series [20], 20260. Besides, the outcome with Staphylococcus aureus [19] was Active. This compound also returned an MBC in the series on Staphylococcus aureus [9] of 4 µg/mL (≈ 4.86 µM). In addition, in series [22], the highest level (Cmax) was 6600 ng/mL. In the series with Staphylococcus aureus [23], the log10CFU/ml was 6.9.

By AUC is commonly meant the area under the concentration-time curve, a measure of exposure. The low end stands for low exposure, the high end for high exposure. For orientation: Cmax means the highest concentration seen after dosing. By MBC is commonly meant the lowest tested concentration that kills the bacteria rather than only halting them. A higher MBC goes with weaker bactericidal potency.

Values taken from ChEMBL document CHEMBL1687713 (Antimicrob Agents Chemother, 2008).
